From ChEMBL document CHEMBL1135654, “Antitumor agents. 1. Synthesis, biological evaluation, and molecular modeling of 5H-pyrido[3,2-a]phenoxazin-5-one, a compound with potent antiproliferative activity” (J Med Chem, 2002)

Tests used:
[1] = system: CCRF-SB; assay: Compound concentration required to reduce the cell proliferation of human acute B-lymphoblastic leukemia CCRF-SB cells by 50%, using MTT method; format: functional, cell-based
Method in brief: (§1)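 Leukemia/lymphoma cells in exponential growth resuspended at 1 × 10^5 cells/mL in RPMI 1640 (10% FCS, antibiotics) with serial dilutions of drug (DMSO stock 200 µM diluted in medium). Viability by MTT after 96 h at 37 °C, 5% CO2. Growth expressed as % of untreated controls; IC50 by linear regression. Controls underwent ≥3 rounds of multiplication. Mean of three independent determinations.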

[2] = system: CCRF-CEM; assay: Compound concentration required to reduce the cell proliferation of human acute T-lymphoblastic leukemia CCRF-CEM cells by 50%, using MTT method; format: functional, cell-based; method in brief: as §1
[3] = system: HeLa; assay: Compound concentration required to reduce the cell proliferation of cervix carcinoma Hela cells by 50%, using MTT method; format: functional, cell-based; conditions: Homo sapiens
Method in brief: (§2)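 Solid-tumor cells in exponential growth seeded at 5 × 10^4 cells/mL in their own medium with 10% FCS, allowed to adhere 16 h, then serially diluted drug added (DMSO stock 200 µM diluted in medium). MTT viability read 4 days later, 37 °C, 5% CO2. IC50 by linear regression from % of untreated control growth. Three independent determinations.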

[4] = system: HEp-2; assay: Compound concentration required to reduce the cell proliferation of larynx carcinoma cells by 50%, using MTT method; format: functional, cell-based; conditions: Homo sapiens; method in brief: as §2
[5] = system: MT4; assay: Compound concentration required to reduce the cell proliferation of human CD4+T cells by 50%, using MTT method; format: functional, cell-based; method in brief: as §1
[6] = system: CCRF-SB; assay: Compound concentration required to reduce the cell proliferation of human acute B-lymphoblastic leukemia CCRF-SB cells by 50%, using MTT method.; format: functional, cell-based; method in brief: as §1
[7] = system: CCRF-CEM; assay: Compound concentration required to reduce the cell proliferation of human acute T-lymphoblastic leukemia CCRF-CEM cells by 50%, using MTT method.; format: functional, cell-based; method in brief: as §1
[8] = system: HeLa; assay: Compound concentration required to reduce the cell proliferation of cervix carcinoma Hela cells by 50%, using MTT method.; format: functional, cell-based; conditions: Homo sapiens; method in brief: as §2
[9] = system: HEp-2; assay: Compound concentration required to reduce the cell proliferation of larynx carcinoma cells by 50%, using MTT method.; format: functional, cell-based; conditions: Homo sapiens; method in brief: as §2
[10] = system: MT4; assay: Compound concentration required to reduce the cell proliferation of human CD4+T cells by 50%, using MTT method.; format: functional, cell-based; method in brief: as §1
[11] = system: 5637; assay: Antitumor activity against human bladder carcinoma 5637 cells; format: functional, cell-based; method in brief: as §2
[12] = system: ACHN; assay: Antitumor activity against human renal adenocarcinoma ACHN cells; format: functional, cell-based; method in brief: as §2
[13] = system: CCRF-SB; assay: Antitumor activity against human acute B-lymphoblastic leukemia CCRF-SB cells; format: functional, cell-based; method in brief: as §1
[14] = system: CCRF-CEM; assay: Antitumor activity against human acute T-lymphoblastic leukemia CCRF-CEM cells; format: functional, cell-based; method in brief: as §1
[15] = system: CRL-7065 cell line; assay: Antitumor activity against human foreskin fibroblasts CRL7065 cells; format: functional, cell-based; method in brief: as §2
[16] = system: C8166; assay: Antitumor activity against […] human acute T-lymphoblastic leukemia C8166 cells; format: functional, cell-based; method in brief: as §1
[17] = system: DU-145; assay: Antitumor activity against human prostate carcinoma DU145 cells; format: functional, cell-based; method in brief: as §2
[18] = system: G-361; assay: Antitumor activity against human skin melanoma G-361 cells; format: functional, cell-based; method in brief: as §2
[19] = system: HeLa; assay: Antitumor activity against cervix carcinoma Hela cells; format: functional, cell-based; conditions: Homo sapiens; method in brief: as §2
[20] = system: HEp-2; assay: Antitumor activity against larynx carcinoma Hep-2 cells; format: functional, cell-based; conditions: Homo sapiens; method in brief: as §2
[21] = system: HT-29; assay: Antitumor activity against human colon adenocarcinoma HT-29 cells; format: functional, cell-based; method in brief: as §2
[22] = system: HepG2; assay: Antitumor activity against human hepatocellular carcinoma HepG2 cells; format: functional, cell-based; method in brief: as §2
[23] = Compound concentration required to reduce the cell proliferation of Wild type and Drug- resistant human nasopharyngeal carcinoma KB cells by 50%; format: functional, cell-based
Method in brief: (§3)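 Cells seeded at 5 × 10^4 cells/mL, adhered 16 h, exposed to serial drug dilutions; MTT after 4 days. IC50 by linear regression versus untreated controls; mean ± SD of three independent determinations.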

[24] = Compound concentration required to reduce the cell proliferation of Wild type and drug-resistant KB subclones passaged in the presence of etoposide 7 uM by 50%; format: functional; conditions: Homo sapiens; method in brief: as §3
[25] = system: IMR-32; assay: Antitumor activity against human neuroblastoma IMR32 cells; format: functional, cell-based; method in brief: as §2
[26] = Compound concentration required to reduce the cell proliferation of Wild type and Drug- resistant KB subclones passaged in the presence of doxorubicin 0.09 uM by 50%; format: functional; conditions: Homo sapiens; method in brief: as §3
[27] = Effect on the proliferation Wild -type and Drug- resistant KB subclones passaged in the presence of vincristine 0.02 uM; format: functional, Homo sapiens; method in brief: as §3
[28] = system: MT4; assay: Antitumor activity against human CD4+T cells expressing the TAT gene of HTLV-1 MT-4 cells; format: functional, cell-based; method in brief: as §1
[29] = system: MOLT-4; assay: Antitumor activity against human acute T-lymphoblastic leukemia MOLT-4 cells; format: functional, cell-based
[30] = system: MT4; assay: Antitumor activity against […] human acute T-lymphoblastic leukemia MT-4 cells; format: functional, cell-based; method in brief: as §1
[31] = system: MCF7; assay: Antitumor activity against human breast adenocarcinoma MCF-7 cells; format: functional, cell-based; method in brief: as §2
[32] = (§4) Cytotoxicity for Peripheral blood Lymphocytes; format: functional; conditions: Homo sapiens
Method in brief: (§5)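 Human PBL from HIV-negative donors, isolated on Ficoll-Hypaque. Resting cells (1 × 10^6/mL) exposed up to 3 days to serial drug dilutions, washed, PHA-stimulated 24 h, diluted to 1 × 10^5/mL with PHA and IL-2, viability read after 6 days at 37 °C. Alternatively, PBL stimulated with PHA (2.5 µg/mL) 24 h, then grown with PHA, IL-2 (50 U/mL) and drug, and viable cells counted at day 6. Mean ± SD, three experiments.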

[33] = as §4; format: functional; conditions: Homo sapiens; method in brief: as §5; remark: listed apart in the source
[34] = system: Raji; assay: Antitumor activity against human Burkitt lym phoma Raji cells; format: functional, cell-based; method in brief: as §1
[35] = system: SK-MEL-28; assay: Antitumor activity against human skin melanoma […] cells; format: functional, cell-based; method in brief: as §2
[36] = system: SK-MES-1; assay: Antitumor activity against human lung squamous carcinoma SK-MES-1 cells; format: functional, cell-based; method in brief: as §2
[37] = system: Panel leukemia (Carcinoma cell lines); assay: Cytotoxicity for lymphoblastoid cell lines; format: functional; conditions: Homo sapiens
[38] = system: WIL2-NS; assay: Anti tumor activity against human splenic B-lympho blastoid Wil2-NS cells; format: functional, cell-based; method in brief: as §1
[39] = system: WIL2-NS; assay: Antitumor activity against human splenic B-lympho blastoid Wil2-NS cells; format: functional, cell-based; method in brief: as §1

| IC50 [6] | IC50 [7] | IC50 [8] | IC50 [11] | IC50 [12] | IC50 [13] | IC50 [14] | IC50 [16] | IC50 [17] | IC50 [18] | IC50 [19] | IC50 [20] | IC50 [21] | IC50 [22] | IC50 [25] | IC50 [29] | Compound | IC50 [9] | IC50 [10] | IC50 [15] | IC50 [28] | also measured |
| --- | --- | --- | --- | --- | --- | --- | --- | --- | --- | --- | --- | --- | --- | --- | --- | --- | --- | --- | --- | --- | --- |
|  |  |  |  |  |  |  |  |  |  |  |  |  |  |  |  | Nc1cc2nc3ccccc3oc-2cc1=O |  |  |  |  | IC50 [1]: 1000 nM; IC50 [2]: 2000 nM; IC50 [3]: 2700 nM; IC50 [4]: 1800 nM; IC50 [5]: 1200 nM |
| 9 µM | 19 µM | 13 µM |  |  |  |  |  |  |  |  |  |  |  |  |  | O=c1ccc2nc3ccccc3oc-2c1 | 14.2 µM | 11 µM |  |  |  |
|  |  |  | 10 nM | 10 nM | 9 nM | 10 nM | 100 nM | 40 nM | 10 nM | 200 nM | 40 nM | 0.25 µM | 50 nM | 10 nM | 40 nM | O=c1cc2oc3ccccc3nc-2c2cccnc12 |  |  | 500 nM | 10 nM | IC50 [23]: 100 nM; IC50 [24]: 20 nM; IC50 [26]: 40 nM; IC50 [27]: 60 nM; IC50 [30]: 10 nM; IC50 [31]: 230 nM; CC50 [32]: 5 µM; CC50 [33]: 30 nM; IC50 [34]: 40 nM; IC50 [35]: 210 nM; IC50 [36]: 40 nM; CC50 [37]: 40 nM; IC50 [38]: 50 nM |
| 3.6 µM | > 50 µM | 8.2 µM |  |  |  |  |  |  |  |  |  |  |  |  |  | CC(=O)Nc1cc2nc3ccccc3oc-2cc1=O | 1.4 µM | 9.5 µM |  |  |  |
|  |  |  | 150 nM | 1920 nM | 80 nM | 70 nM | 410 nM | 610 nM | 220 nM | 600 nM | 100 nM | 10 µM | 110 nM | 530 nM | 140 nM | O=c1cc2sc3ccccc3nc-2c2cccnc12 |  |  | 810 nM | 80 nM | IC50 [30]: 80 nM; IC50 [31]: 650 nM; IC50 [34]: 30 nM; IC50 [35]: 810 nM; IC50 [36]: 800 nM; IC50 [39]: 150 nM |
